Measured values as given in ChEMBL document CHEMBL1212766, “Dose escalation study of the safety, tolerability, and pharmacokinetics of nemonoxacin (TG-873870), a novel potent broad-spectrum nonfluorinated quinolone, in healthy volunteers” (Antimicrob Agents Chemother, 2010).
≈ marks a conversion by molar mass, not a printed value.

Columns and labels:
Homo sapiens [1] = experiment: Toxicity in healthy human assessed as occurrence of contact dermatitis at 25 […], po; format: organism-based; set-up: route oral; conditions: in vivo
Procedure, shortened: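 Randomized, double-blind, placebo-controlled single ascending oral doses in healthy volunteers (cohorts of 6 active, 2 placebo; 25–1,500 mg). After a 10-h fast, dose given with 240 ml water; fasting continued 4 h. Subjects were confined to 96 h postdose. AEs were recorded throughout dosing and at follow-up, reported as number and percentage of subjects with events per treatment.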

Homo sapiens [2] = experiment: Toxicity in healthy human assessed as occurrence of contact dermatitis at 1000 […], po; format: organism-based; set-up: route oral; conditions: in vivo
Procedure, shortened: (§1)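 Double-blind, placebo-controlled single ascending oral dose; two placebo and six active subjects per cohort. Adverse events were recorded throughout the dosing period and at follow-up, with confinement to 96 h after dosing. Results are reported as number and percentage of subjects with the event (n/N × 100).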

Homo sapiens [3] = experiment: Toxicity in healthy human assessed as occurrence of pruritus at 1000 […], po; format: organism-based; set-up: route oral; conditions: in vivo
Homo sapiens [4] = experiment: Toxicity in healthy human assessed as occurrence of erythema at 25 […], po; format: organism-based; set-up: route oral; conditions: in vivo
Homo sapiens [5] = experiment: Toxicity in healthy human assessed as occurrence of erythema at 50 […], po; format: organism-based; set-up: route oral; conditions: in vivo
Homo sapiens [6] = experiment: Toxicity in healthy human assessed as occurrence of headache at 250 […], po; format: organism-based; set-up: route oral; conditions: in vivo
Homo sapiens [7] = experiment: Toxicity in healthy human assessed as occurrence of headache at 1500 […], po; format: organism-based; set-up: route oral; conditions: in vivo
Homo sapiens [8] = experiment: Toxicity in healthy human assessed as occurrence of oral hypoesthesia at 1500 […], po; format: organism-based; set-up: route oral; conditions: in vivo
Homo sapiens [9] = experiment: Toxicity in healthy human assessed as occurrence of abdominal pain at 1500 […], po; format: organism-based, Abdomen; set-up: route oral; conditions: in vivo; procedure, shortened: as §1
Homo sapiens [10] = experiment: Toxicity in healthy human assessed as occurrence of pustular rashes at 125 […], po; format: organism-based; set-up: route oral; conditions: in vivo
Homo sapiens [11] = experiment: Toxicity in healthy human assessed as occurrence of nausea at 50 […], po; format: organism-based; set-up: route oral; conditions: in vivo
Homo sapiens [12] = experiment: Toxicity in healthy human assessed as occurrence of nausea at 125 […], po; format: organism-based; set-up: route oral; conditions: in vivo
Homo sapiens [13] = experiment: Toxicity in healthy human assessed as occurrence of nausea at 500 […], po; format: organism-based; set-up: route oral; conditions: in vivo
Homo sapiens [14] = experiment: Toxicity in healthy human assessed as occurrence of nausea at 1000 […], po; format: organism-based; set-up: route oral; conditions: in vivo
Homo sapiens [15] = experiment: Toxicity in healthy human assessed as occurrence of ear pain at 25 […], po; format: organism-based; set-up: route oral; conditions: in vivo
Homo sapiens [16] = experiment: Toxicity in healthy human assessed as occurrence of ear pain at 50 […], po; format: organism-based; set-up: route oral; conditions: in vivo
Homo sapiens [17] = experiment: Toxicity in healthy human assessed as occurrence of ear pain at 250 […], po; format: organism-based; set-up: route oral; conditions: in vivo
Homo sapiens [18] = experiment: AUC (0 to infinity) in healthy human at 50 mg/kg, po administered as single dose; format: ADME, organism-based, Plasma; set-up: time infinity, route oral; conditions: in vivo
[19] = Terminal phase elimination half-life in healthy human at 250 […], po administered single dose; format: ADME, organism-based; set-up: route oral; conditions: in vivo
Procedure, shortened: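 After one fasted oral dose (six healthy subjects per cohort), plasma was sampled from 0.5 to 96 h and assayed by LC-MS/MS (LLOQ 5 ng/ml). λz came from least-squares regression on at least the last three log-concentration points, and t1/2 = 0.693/λz. Values are means (SD).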

Homo sapiens [20] = experiment: Clearance in healthy human at 25 […], po administered as single dose; format: ADME, organism-based; set-up: route oral; conditions: in vivo
Procedure, shortened: (§2)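 Randomized, double-blind, placebo-controlled single ascending oral dose in fasted healthy subjects (six on drug per cohort, with 240 ml water). Plasma sampled predose through 96 h and assayed by validated LC-MS/MS over 5–5,000 ng/ml. Oral clearance (CL_o) came from noncompartmental analysis, with AUC_0-∞ from linear trapezoids plus C_last/λz. Values are means (SD).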

Homo sapiens [21] = experiment: Clearance in healthy human at 125 […], po administered as single dose; format: ADME, organism-based; set-up: route oral; conditions: in vivo; procedure, shortened: as §2
[22] = Clearance in healthy human assessed as recovery of unchanged drug in urine at 125 […], po administered as single dose; format: ADME, organism-based; set-up: route oral; conditions: read-out: Recovered in urine
Procedure, shortened: (§3)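 Healthy volunteers, six on drug per cohort, fasted 10 h and given one oral dose with 240 ml water, then fasted 4 h more. Urine was pooled over intervals from 0-2 to 72-96 h and stored at about −70°C. Drug was measured by solid-phase extraction and LC-MS/MS (LLOQ 200 ng/ml), giving the percent of dose recovered unchanged. Values are means (SD).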

[23] = Clearance in healthy human assessed as recovery of unchanged drug in urine at 250 […], po administered as single dose; format: ADME, organism-based; set-up: route oral; conditions: read-out: Recovered in urine; procedure, shortened: as §3
[24] = Clearance in healthy human assessed as recovery of unchanged drug in urine at 1000 […], po administered as single dose; format: ADME, organism-based; set-up: route oral; conditions: read-out: Recovered in urine; procedure, shortened: as §3
Streptococcus pneumoniae [25] = experiment: Antimicrobial activity against penicillin-intermediate Streptococcus pneumoniae; format: functional
Streptococcus pneumoniae [26] = experiment: Antimicrobial activity against penicillin-resistant Streptococcus pneumoniae; format: functional
Streptococcus pneumoniae [27] = experiment: Ratio of fAUC to MIC90 for penicillin-resistant Streptococcus pneumoniae; format: functional
Procedure, shortened: (§4)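 Fasted healthy adults got a single oral 500 mg dose with 240 ml water. Plasma was sampled predose to 96 h and assayed by LC-MS/MS (5–5,000 ng/ml). Cmax was read from individual profiles, and AUC0-∞ came from linear trapezoid plus extrapolation. Free fraction was measured by ultrafiltration (30,000 MWCO) of 0.5 and 6 h plasma. Free exposure was divided by the isolate MIC90.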

Streptococcus pneumoniae [28] = experiment: Ratio of fCmax to MIC90 for Streptococcus pneumoniae; format: functional; procedure, shortened: as §4
Streptococcus pneumoniae [29] = experiment: Ratio of fCmax to MIC90 for penicillin-sensitive Streptococcus pneumoniae; format: functional; procedure, shortened: as §4
Streptococcus pneumoniae [30] = experiment: Ratio of fCmax to MIC90 for penicillin-intermediate Streptococcus pneumoniae; format: functional; procedure, shortened: as §4
Streptococcus pneumoniae [31] = experiment: Ratio of fCmax to MIC90 for penicillin-resistant Streptococcus pneumoniae; format: functional; procedure, shortened: as §4
Staphylococcus aureus = experiment: Ratio of fCmax to MIC90 for methicillin-resistant Staphylococcus aureus; format: functional; procedure, shortened: as §4
[32] = Tmax in healthy human at 50 mg, po administered as single dose; conditions: in vivo
[33] = Tmax in healthy human at 500 mg, po administered as single dose; conditions: in vivo
[34] = Cmax in healthy human at 1500 mg, po administered as single dose; conditions: in vivo
Homo sapiens [35] = experiment: Clearance in healthy human at 1500 mg, po administered as single dose; conditions: in vivo
[36] = Renal clearance in healthy human at 250 mg, po administered as single dose; conditions: in vivo, read-out: CL_renal (converted)
Homo sapiens [37] = experiment: AUC (0 to infinity) in healthy human at 1000 mg, po administered as single dose; conditions: in vivo
Homo sapiens [38] = experiment: AUC (0 to infinity) in healthy human at 1500 mg, po administered as single dose; conditions: in vivo
Homo sapiens [39] = experiment: Terminal volume of distribution in healthy human at 250 mg, po administered as single dose; conditions: in vivo
Homo sapiens [40] = experiment: Terminal volume of distribution in healthy human at 1500 mg, po administered as single dose; conditions: in vivo

COc1c(N2C[C@@H](C)C[C@H](N)C2)ccc2c(=O)c(C(=O)O)cn(C3CC3)c12 [NEMONOXACIN]
Activity (Homo sapiens [1]): 50%
Activity (Homo sapiens [2]): 0%
Activity (Homo sapiens [3]): 17%
Activity (Homo sapiens [4]): 0%
Activity (Homo sapiens [5]): 0%
Activity (Homo sapiens [6]): 0%
Activity (Homo sapiens [7]): 17%
Activity (Homo sapiens [8]): 0%
Activity (Homo sapiens [9]): 17%
Activity (Homo sapiens [10]): 17%
Activity (Homo sapiens [11]): 0%
Activity (Homo sapiens [12]): 0%
Activity (Homo sapiens [13]): 0%
Activity (Homo sapiens [14]): 0%
Activity (Homo sapiens [15]): 0%
Activity (Homo sapiens [16]): 0%
Activity (Homo sapiens [17]): 0%
AUC (Homo sapiens [18]): 2990 ng·h/mL
half-life [19]: 10.9 h
CL (Homo sapiens [20]): 5 mL/min/kg
CL (Homo sapiens [21]): 3.67 mL/min/kg
dose excreted [22]: 38.3%
dose excreted [23]: 44.9%
dose excreted [24]: 36.5%
MIC90 (Streptococcus pneumoniae [25]): 0.015 µg/mL (≈ 0.0404 µM)
MIC90 (Streptococcus pneumoniae [26]): 0.03 µg/mL (≈ 0.0808 µM)
Ratio (Streptococcus pneumoniae [27]): 906
Ratio (Streptococcus pneumoniae [28]): 191
Ratio (Streptococcus pneumoniae [29]): 191
Ratio (Streptococcus pneumoniae [30]): 191
Ratio (Streptococcus pneumoniae [31]): 95
Ratio (Staphylococcus aureus): 48
Tmax [32]: 1.08 h
Tmax [33]: 2 h
Cmax [34]: 12100 ng/mL
CL (Homo sapiens [35]): 3 mL/min/kg
CL renal [36]: 1.83 mL/min/kg
AUC (Homo sapiens [37]): 63310 ng·h/mL
AUC (Homo sapiens [38]): 117840 ng·h/mL
Vbeta (Homo sapiens [39]): 3.58 L/kg
Vbeta (Homo sapiens [40]): 3.42 L/kg
